Hits are enriched below; roughly 3.3% of the tested compounds scored in any of these assays.
ATG4B inhibitor = blocks human ATG4B protease cleavage of LC3 substrate; AID 504462; ATG4B cleavage of LC3-PLA2, NBD-HPC fluorescence, 1 h; Q9Y4P1; 0.51% of 340,000 active; inhibition, % at 8.33 µM; in the data active means inhibition above about 40%
Target sequence (Q9Y4P1 whole entry, looked up): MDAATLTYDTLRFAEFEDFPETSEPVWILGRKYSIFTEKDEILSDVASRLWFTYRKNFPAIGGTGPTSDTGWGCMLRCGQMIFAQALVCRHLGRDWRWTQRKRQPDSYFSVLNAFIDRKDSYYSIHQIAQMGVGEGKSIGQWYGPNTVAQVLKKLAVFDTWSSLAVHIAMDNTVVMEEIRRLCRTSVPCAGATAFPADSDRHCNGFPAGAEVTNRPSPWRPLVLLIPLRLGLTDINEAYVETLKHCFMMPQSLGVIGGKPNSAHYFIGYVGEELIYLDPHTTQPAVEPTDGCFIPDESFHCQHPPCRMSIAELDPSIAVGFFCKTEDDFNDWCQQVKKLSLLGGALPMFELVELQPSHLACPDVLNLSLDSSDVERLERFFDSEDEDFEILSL
ABCB6 inh 2 = blocks the human ABCB6 transporter | Q9NP58 | K562-ABCB6 porphyrin accumulation, flow cytometry, 1 h; stronger effect = lower value | fluorescence ratio to DMSO, % at 10 µM | 0.19% of 360,000 active;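 active means fluorescence ratio to DMSO below 75%, the collection mean minus 3 SD; inconclusive means too few cells collected in the well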;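 further: signal is porphyrin accumulated inside mitochondria; 100% equals median channel fluorescence of DMSO control wells; lower ratio means ABCB6 inhibition with less porphyrin fluorescence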
Myeloid diff 2 = compounds promoting myeloid differentiation; calls only at 10 µM; ER-HoxA9 myeloid progenitors, lysozyme-GFP differentiation, flow cytometry; 1% of 360,000 active;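 active means normalized GFP-positive differentiation at or above the plate's own cutoff, the solvent-only control mean plus 3 SD; inconclusive means no clear call, values can overlap the other calls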;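 further: cells exposed to compound for four days before flow analysis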
Arrestin-AP2 inh = human beta-arrestin and AP2 interaction inhibition. FITC-arrestin peptide / GST-AP2 beads, flow cytometry; AP2 beta2 appendage carries R879A mutation. inhibition, % at 10 µM. 0.31% of 340,000 active. AID 504490;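 active means inhibition above a set limit, near 3 SD of compounds lacking own fluorescence, cut at about 54% in these data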;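 further: plate controls were DMSO wells for no effect and 5 µM unlabelled arrestin peptide for full effect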
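System: GST-AP2 R879A glutathione beads. Medium: PBS with 0.05% Tween 20 and 0.1% BSA. Also added: FITC-arrestin peptide, 50 nM. Incubation: 12 min plus 1 h, RT. Measured by: high-throughput flow cytometry of beads, ex 488, em 535 nm. Evaluation: percent drop in bead-associated FITC signal.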
Granule exo inh = lytic granule exocytosis inhibition; TALL-104 LAMP-1 surface exposure, flow cytometry; cells stimulated with thapsigargin and PMA; inhibition, % at 10 µM; 0.66% of 360,000 active; AID 651702;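 active means inhibition above about 55%, limit read from the data; inconclusive means no clear call, values can overlap the other calls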
NRP1-CendR mod = modulators of CendR peptide binding to human neuropilin-1 | O14786 | FAM-RPARPAR peptide binding to NRP-1, fluorescence polarization | inhibition, % at 25 µM | 0.85% of 360,000 active;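 active means inhibition or corrected inhibition above about 18%, plus a signal ratio from 0.5 to 1.5, limit read from the data, passing the limit was not always enough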
An asterisk follows results filed as active; i = inactive; u = inconclusive; x = no result given; + = active, no number.

SMILES	ATG4B inhibitor	ABCB6 inh 2	Myeloid diff 2	Arrestin-AP2 inh	Granule exo inh	NRP1-CendR mod
Cc1ccc(/C=C/C(=O)Nc2cccc(S(=O)(=O)N3CCOCC3)c2)o1	5	104	+	-10	-6	-18
Nc1n[nH]c2cc(=O)n(-c3cccc(C(F)(F)F)c3)nc12	-18	105	i	22	1	0
CCOC(=O)/C=C/COc1ccccc1[N+](=O)[O-]	-2	97	i	-8	1	28*
Cc1ccc(S(=O)(=O)NC(=NC2CCCCC2)c2ccc(Cl)cc2)cc1	1	94	i	-3	38	21*
COc1cc2c(cc1OC)C1(Nc3c-2c(C)nn3-c2ccccc2)C(=O)Nc2ccccc21 (stereo unspecified)	-18	126	+	2	8	-2
Cc1cccc(-n2ncc3c2CCCC3NC(=O)CCN2CCCCO2)c1C (stereo unspecified)	-5	99	i	-6	-6	23*
COc1ccc(CCNc2nc(C)c(C(C)=O)s2)cc1OC	-4	102	i	1	-8	-3
OCCNc1ncnc2ccc(Br)cc12	1	70*	i	-6	2	44*
Cc1ccc(N=Cc2cccc(O)c2O)c(C)c1	x	101	i	-2	93*	-14
Oc1ccccc1-c1nnc(COc2ccccc2)o1	-7	104	i	3	0	2
Cc1cc(C)n2nc(C(=O)Nc3cc(S(=O)(=O)N4CCCCC4)ccc3C)nc2n1	4	94	i	32	-6	3
COc1ccc(CC(=O)Nc2nc(-c3ccc(F)c(F)c3)cs2)cc1	-16	98	i	0	36	0
CN(C)S(=O)(=O)N1C(=O)c2ccccc2C1=O	-1	98	i	-11	-10	4
CC(=O)Nc1cccc(-c2ccnc3c2CC(C)(C(=O)NCc2ccc(F)c(F)c2)O3)c1 (stereo unspecified)	x	110	+	x	19	-7
N=C(N1CCCc2ccccc21)N1CCCc2ccccc21	8	99	i	-6	-1	20
CC(C)(C)NC(=O)C(c1ccncc1)n1c(-c2ccc(C(F)(F)F)cc2)nc2ccccc21 (stereo unspecified)	x	x	i	x	-4	9
CC1=C/C(=C(/c2ccc(O)c(C)c2)c2ccccc2S(=O)(=O)O)C=CC1=O	5	102	i	8	0	9
COc1ccc(-c2cn(CCO)c(-c3ccc(Cl)nc3)n2)cc1	-6	100	i	1	6	18*
Nc1ccccc1C(=O)N1O[C@@H]2C=C[C@H]1CC2	-6	102	i	-9	-3	1
CCOC(=O)COn1c(=O)c[n+]([O-])c2ccccc21	3	103	+	4	0	-17
CC(SC(=S)N1CCCC1)C(=O)O (stereo unspecified)	7	98	i	14	-1	36*
Cc1cc(NC(=O)CSc2nc(CCC3CCCC3)nc3ccccc23)no1	-1	101	+	-1	1	-4
CCCOC(=O)Nc1cc(OC)c(Cl)cc1OC	-15	86	i	2	0	17*
c1ccc(Cc2nnc3n2CCCCC3)cc1	-5	104	i	-1	-1	14
COc1ccc(C=C(C#N)C(=O)c2ccccc2)cc1	x	99	i	x	-5	-23
O=C(OCc1ccccc1)N1C[C@H](O)[C@H](O)C[C@@H]1c1c(Cl)cccc1Br	x	99	i	x	0	20*
